Assay results as given in ChEMBL document CHEMBL5365533, “DNA major versus minor groove occupancy of monomeric and dimeric crystal violet derivatives. Toward structural correlations” (Bioorg Med Chem, 2023).
Calls of active or inactive are those of the source. The rule behind the calls is not given here.

What was measured:
[1] = tested on: DNA; test: Displacement of Ethidium bromide from (AT)5 (5'-GGGATATA-TATATCCC-3') DNA (unknown origin)/EtBr complex assessed as decrease in initial absorbance of DNA by crystal violet staining based analysis; type: nucleic-acid assay
[2] = Binding affinity to DDD hairpin DNA (unknown origin) assessed as binding constant at 100 uM by ITC analysis
In short: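 Isothermal titration calorimetry of DDD hairpin (10 μM in cell) titrated with ligand (100 μM in syringe), 10 mM Tris-HCl pH 7.0, 30 °C; 25 injections of 10 μL. Heats of dilution subtracted; single-site binding model fitted; K averaged from triplicate experiments.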

[3] = tested on: DNA; test: Displacement of Ethidium bromide from A5T5 (5'-GGGAAAAATTTTTCCCCC-3') DNA (unknown origin)/EtBr complex assessed as decrease in initial absorbance of DNA by crystal violet staining based analysis; type: nucleic-acid assay
[4] = tested on: Calf thymus DNA; test: Binding affinity to calf thymus DNA assessed as change in melting temperature by UV thermal denaturation assay; type: nucleic-acid assay; details: Bos taurus
In short: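 CT DNA in 10 mM Tris-HCl pH 7.0 at a DNA:ligand ratio of 30:1, in 1 cm quartz cuvettes. Absorbance read every 2 °C from 25 to 95 °C, heating at 1 °C/min. Tm taken from first-derivative plots.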

[5] = Displacement of Ethidium bromide from G5C5 (5'-AAAGGGGG-CCCCCTTT-3') DNA (unknown origin)/EtBr complex assessed as decrease in initial absorbance of DNA by crystal violet staining based analysis
[6] = Displacement of Ethidium bromide from DDD (5-CGAATT-3') hairpin DNA (unknown origin)/EtBr complex assessed as decrease in initial absorbance of DNA by crystal violet staining based analysis
[7] = Displacement of Ethidium bromide from NFAT1 (5-GAAAAA-3') hairpin DNA (unknown origin)/EtBr complex assessed as binding constant by crystal violet staining based analysis
[8] = Displacement of Ethidium bromide from STAT6 (5'-TCCTAG-3') hairpin DNA (unknown origin)/EtBr complex assessed as binding constant by crystal violet staining based analysis
[9] = tested on: Calf thymus DNA; test: Binding affinity to calf thymus DNA in Tris-HCl buffer at pH 7.0 assessed as rigidification of DNA from intercalation of drug incubated for 30 mins by Ostwald viscometer analysis; type: nucleic-acid assay; details: Bos taurus
In short: (§1)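 Ostwald viscometer at 23.0 ± 1 °C. CT DNA held at 300 μM/bp in 10 mM Tris-HCl pH 7.0 with ligand or ethidium at 0–26 μM, incubated 30 min before timing flow. (η/η0)^1/3 plotted against [ligand]/[DNA]; three replicates, SD shown.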

[10] = Displacement of Ethidium bromide from cMyc (5'-CACGTG-3') hairpin DNA (unknown origin)/EtBr complex assessed as decrease in initial absorbance of DNA by crystal violet staining based analysis
[11] = Displacement of Ethidium bromide from cMyc (5'-CACGTG-3') hairpin DNA (unknown origin)/EtBr complex assessed as binding constant by crystal violet staining based analysis
[12] = Displacement of Ethidium bromide from G6 (5'-GGGGGG-3') hairpin DNA (unknown origin)/EtBr complex assessed as decrease in initial absorbance of DNA by crystal violet staining based analysis
[13] = tested on: Calf thymus DNA; test: Binding affinity to calf thymus DNA in Tris-HCl buffer at pH 7.0 assessed as minimal change in viscosity incubated for 30 mins by Ostwald viscometer analysis; type: nucleic-acid assay; details: Bos taurus; in short: as §1
[14] = tested on: Calf thymus DNA; test: Binding affinity to calf thymus DNA assessed as hypochromic shift by UV spectroscopic analysis; type: nucleic-acid assay; details: Bos taurus
In short: (§2)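 UV titration in 10 mM Tris-HCl pH 7.0 with ligand fixed at 5.0 μM and CT DNA:ligand ratios of 0:1, 1:1, 2:1, 5:1, 10:1 and 30:1.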

[15] = tested on: AT rich DNA; test: Displacement of Ethidium bromide from AT3 (5'-ATATAT-3') hairpin DNA (unknown origin)/EtBr complex assessed as decrease in initial absorbance of DNA by crystal violet staining based analysis; type: nucleic-acid assay
[16] = Displacement of Ethidium bromide from STAT6 (5'-TCCTAG-3') hairpin DNA (unknown origin)/EtBr complex assessed as decrease in initial absorbance of DNA by crystal violet staining based analysis
[17] = tested on: Calf thymus DNA; test: Binding affinity to calf thymus DNA in Tris-HCl buffer at pH 7.0 assessed as lengthening of DNA from intercalation of drug incubated for 30 mins by Ostwald viscometer analysis; type: nucleic-acid assay; details: Bos taurus; in short: as §1
[18] = Displacement of Ethidium bromide from NFAT1 (5-GAAAAA-3') hairpin DNA (unknown origin)/EtBr complex assessed as decrease in initial absorbance of DNA by crystal violet staining based analysis
[19] = tested on: AT rich DNA; test: Displacement of Ethidium bromide from AT3 (5'-ATATAT-3') hairpin DNA (unknown origin)/EtBr complex assessed as binding constant by crystal violet staining based analysis; type: nucleic-acid assay
[20] = Binding affinity to DDD (5-CGAATT-3') hairpin DNA (unknown origin) assessed as binding constant by isothermal titration calorimetry
[21] = molecular target: DNA; test: Binding affinity to pUC-19 plasmid DNA (unknown origin) assessed as DNA cleavage incubated for 30 mins in presence of BamHI restriction enzyme by ethidium bromide staining based agarose gel electrophoresis analysis; type: nucleic-acid assay
In short: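 pUC-19 linearized with AlwNI (37 °C, 30 min), enzyme heat-killed at 80 °C for 20 min, then incubated with varying ligand concentrations. BamHI digestion for 30 min at 37 °C. Run on 1% agarose containing ethidium bromide, 120 V for 40 min; visualized by UV transillumination.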

[22] = tested on: Calf thymus DNA; test: Binding affinity to calf thymus DNA assessed as bathochromic shift by UV spectroscopic analysis; type: nucleic-acid assay; details: Bos taurus; in short: as §2

CN(C)c1ccc(C(=C2C=CC(=[N+](C)C)C=C2)c2ccc3cc(N(C)C)ccc3c2)cc1
C50 [1]: 0.32 µM
K [2]: 3.1 10^5/M
C50 [3]: 0.52 µM
ΔTm [4]: 4.6 °C
C50 [5]: 0.88 µM

CN(C)c1ccc(C(=C2C=CC(=[N+](C)C)C=C2)c2ccccc2-c2ccccc2-c2ccccc2C(=C2C=CC(=[N+](C)C)C=C2)c2ccc(N(C)C)cc2)cc1
C50 [6]: 0.54 µM
K [7]: 1.14 10^5/M
K [8]: 1.8 10^5/M
Activity [9]: Active
C50 [10]: 0.57 µM
K [11]: 114000 M⁻¹
C50 [12]: 0.51 µM
Activity [13]: Dose-Dependent Effect
K [2]: 21.1 10^5/M
Activity [14]: Active
C50 [15]: 1.11 µM
C50 [16]: 0.56 µM
Activity [17]: Active
C50 [18]: 0.69 µM
ΔTm [4]: 3.6 °C
K [19]: 0.32 10^5/M
K [20]: 21.1 10^5/M
IC50 [21]: 67 µM
Activity [22]: Active
